Tests used:
[1] = system: α-cells of human islet grafts; test: α-cell proliferation in human islets grafted under the mouse kidney capsule; type: in vivo; conditions: 0.25 mg/kg/BW i.p. twice a week for 3 weeks
DYRK1B = DYRK1B (Homo sapiens, UniProt Q9Y463); test: Human kinome profiling, DYRK1B; type: biochemical
How it was run: (§1)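 Human kinases profiled by commercial providers under their standard protocols; ATP within 15 μmol/L of the apparent KM for each enzyme.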

[2] = system: liver, adipose, muscle and kidney tissue; test: Proliferation; type: in vivo, mouse; conditions: 3-week treatment, 0.25 mg/kg/BW i.p.
How it was run: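 Male NSG mice (8–10 weeks old) carried human islet kidney-capsule grafts. From 1 week post-graft they received test compound i.p. at 0.25 mg/kg in 50% DMSO or vehicle, twice weekly for 3 weeks. BrdU was then given at 100 mg/kg i.p. for 3 days, and mice were killed 6 h after the last dose. BrdU+ nuclei were counted in liver and muscle (≥3,000 cells) and in visceral/subcutaneous adipose (1,000–2,000 cells).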

DYRK4 = target: T1, DYRK4 (Homo sapiens, UniProt Q9NR20); test: Human kinome profiling, DYRK4; type: biochemical
T1 sequence (Q9NR20 1-520): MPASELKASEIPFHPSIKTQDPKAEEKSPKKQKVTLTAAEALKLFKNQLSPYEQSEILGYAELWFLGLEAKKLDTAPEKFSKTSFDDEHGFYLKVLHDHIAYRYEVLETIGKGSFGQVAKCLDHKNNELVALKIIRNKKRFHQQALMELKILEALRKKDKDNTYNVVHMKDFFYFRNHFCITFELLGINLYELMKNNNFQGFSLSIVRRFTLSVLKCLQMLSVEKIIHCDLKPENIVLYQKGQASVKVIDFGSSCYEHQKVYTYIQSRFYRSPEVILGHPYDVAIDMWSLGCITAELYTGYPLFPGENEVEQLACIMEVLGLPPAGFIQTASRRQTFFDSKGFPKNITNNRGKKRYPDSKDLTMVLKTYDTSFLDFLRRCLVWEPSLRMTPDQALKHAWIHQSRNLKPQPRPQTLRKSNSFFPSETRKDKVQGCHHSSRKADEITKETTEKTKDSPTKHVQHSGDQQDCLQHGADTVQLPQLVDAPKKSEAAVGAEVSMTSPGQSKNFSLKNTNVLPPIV
How it was run: as §1

CLK4 = CLK4 (Homo sapiens, UniProt Q9HAZ1); test: Human kinome profiling, CLK4; type: biochemical
How it was run: as §1

[3] = system: human islet cells (all cell types); test: Proliferation of other cell types in the heterogeneous human islet cell culture; type: cell-based

Chain of CLK4 (Q9HAZ1 whole entry): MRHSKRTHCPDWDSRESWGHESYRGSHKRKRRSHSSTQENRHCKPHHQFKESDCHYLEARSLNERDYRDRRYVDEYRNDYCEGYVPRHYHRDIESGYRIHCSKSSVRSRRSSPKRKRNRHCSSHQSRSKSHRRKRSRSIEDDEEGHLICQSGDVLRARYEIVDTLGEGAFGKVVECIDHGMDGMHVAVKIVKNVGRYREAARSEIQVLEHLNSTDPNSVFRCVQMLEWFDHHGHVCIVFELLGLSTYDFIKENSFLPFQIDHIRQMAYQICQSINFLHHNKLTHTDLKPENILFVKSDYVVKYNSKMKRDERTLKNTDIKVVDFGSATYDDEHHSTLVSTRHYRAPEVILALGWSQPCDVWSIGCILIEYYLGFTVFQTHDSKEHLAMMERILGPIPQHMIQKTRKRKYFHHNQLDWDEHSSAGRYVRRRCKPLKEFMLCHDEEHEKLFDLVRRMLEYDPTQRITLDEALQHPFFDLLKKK
Chain of DYRK1B (Q9Y463 whole entry): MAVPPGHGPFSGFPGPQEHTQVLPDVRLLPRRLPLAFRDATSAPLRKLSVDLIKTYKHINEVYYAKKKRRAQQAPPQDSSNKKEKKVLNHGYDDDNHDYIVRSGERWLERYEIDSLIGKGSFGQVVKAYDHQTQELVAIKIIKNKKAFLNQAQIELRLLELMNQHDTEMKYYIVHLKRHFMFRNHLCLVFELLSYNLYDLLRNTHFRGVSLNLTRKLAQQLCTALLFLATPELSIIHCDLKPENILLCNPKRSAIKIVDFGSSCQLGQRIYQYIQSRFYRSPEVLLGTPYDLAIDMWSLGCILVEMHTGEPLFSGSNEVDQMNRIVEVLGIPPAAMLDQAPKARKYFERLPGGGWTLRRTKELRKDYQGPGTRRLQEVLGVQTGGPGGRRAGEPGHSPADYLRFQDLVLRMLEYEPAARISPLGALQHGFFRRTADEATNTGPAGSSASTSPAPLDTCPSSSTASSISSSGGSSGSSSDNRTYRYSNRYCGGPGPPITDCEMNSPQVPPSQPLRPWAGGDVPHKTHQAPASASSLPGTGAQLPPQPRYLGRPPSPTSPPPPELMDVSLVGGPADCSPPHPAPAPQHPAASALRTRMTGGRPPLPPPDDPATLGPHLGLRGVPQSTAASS

remaining activity DYRK1B (DYRK1B; 100 nmol/L): < 10%
IC50 (DYRK1B; read-out: IC50 DYRK1B, ATP within 15 μmol/L of apparent KM): 0.01 µM
remaining activity DYRK4 (DYRK4; 100 nmol/L): < 10%
IC50 (DYRK4; read-out: IC50 DYRK4, ATP within 15 μmol/L of apparent KM): 0.129 µM
remaining activity CLK4 (CLK4; 100 nmol/L): < 10%
IC50 (CLK4; read-out: IC50 CLK4, ATP within 15 μmol/L of apparent KM): 0.014 µM
Compound: Nc1ncnc2c1c(I)cn2[C@@H]1O[C@H](CO)[C@@H](O)[C@H]1O [5-IT, 5-iodotubercidin]
α-cell proliferation in human islet grafts, treated vs nontreated [1]: no significant alterations
proliferation in liver, adipose, muscle and kidney tissue, treated vs control [2]: no significant differences
proliferation of all cell types in the heterogeneous culture system [3]: did not induce proliferation of all cell types
